The results in this text go back to ChEMBL document CHEMBL1125792, “Complexes of .NO with nucleophiles as agents for the controlled biological release of nitric oxide. Vasorelaxant effects” (J Med Chem, 1991).

One series is described as follows: Half-life was determined. The conditions noted are these: pH 7.4 phosphate buffer at 37 °C.
Series [1] is filed under the species Oryctolagus cuniculus. The experiment in a line: Vasorelaxant activity against isolated vascular ring preparation from rabbit thoracic aorta. The format is functional.
Series [2] can be described thus: Rate constant for loss of chromophore. The format is ADME. The essentials: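 UV decay of the 230–260 nm chromophore. Compound dissolved in 0.01 M KOH, then diluted with a large excess of pH 7.4 phosphate buffer in a thermostated 37 °C cuvette. Spectra were recorded within 1–2 s and intermittently afterward. First-order k was taken from the slope of ln(A − A∞) versus time; t1/2 was derived from k.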

The species named for series [3] is Oryctolagus cuniculus. The experiment in a line: Peak relaxation(Rm) of the vascular ring by the compound at highest concentration. The format is functional.

In the case of `CCN(CC)/[N+]([O-])=N\[O-].[Na+]`, the half-life – broadly, the time in which the quantity being followed falls by half – in the series “Half-life was determined” was 2.1 min. In the series listed under Oryctolagus cuniculus [1], the EC50 (commonly the midpoint of the concentration-response curve) amounted to 190 nM. In addition, the k in series [2] was 0.0054 s⁻¹. This molecule also returned a Rm in the series listed under Oryctolagus cuniculus [3] of 86%.

On to `CC(C)N[N+]([O-])=N[O-].[Na+]`, for which the half-life in the series “Half-life was determined” was found to be 2.3 min. Moreover, the EC50 in the series filed under Oryctolagus cuniculus [1] worked out at 450 nM. The k in series [2] was determined as 0.0051 s⁻¹. The Rm in the series listed under Oryctolagus cuniculus [3] was found to be 85%.

For the molecule `N.N.O=NN(O)S(=O)(=O)O`, the half-life in the series “Half-life was determined” stood at 6.8 min. Further, a half-maximal response in the series filed under Oryctolagus cuniculus [1] (EC50) required 62000 nM. The k in series [2] amounted to 0.0017 s⁻¹. In the series filed under Oryctolagus cuniculus [3], this molecule registered a Rm of 58%.

For `NCCCNCCCCN(CCCN)/[N+]([O-])=N\O`, the half-life in “Half-life was determined” worked out at 39 min. Besides, in the series listed under Oryctolagus cuniculus [1], a half-maximal response (EC50) required 6200 nM. In addition, in series [2], the k was 0.0003 s⁻¹. In the series filed under Oryctolagus cuniculus [3], this molecule displayed a Rm of 56%.

`[Na+].[Na+].[O-][N+]([O-])=NO` [ANGELI'S SALT] returned a half-life in “Half-life was determined” of 2.3 min. Also, in the series listed under Oryctolagus cuniculus [1], the EC50 is 590 nM. The molecule also had a k in series [2] of 0.005 s⁻¹. For the same molecule, the Rm in the series filed under Oryctolagus cuniculus [3] is reported as 74%.
